The values that follow come from PubChem BioAssay.

Activity calls are given as the source filed them.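 How the source made its calls, unless noted: active means inhibition at or above 50% at 10 µM; inactive means inhibition below 50%.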

Experiment [1] in a line: inhibitors of TNFa-induced NFkB p65 translocation, primary screen, imaging, HUVEC, MLSMR starter and 10KST1 sets (AID 438;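 active means inhibition above 20% together with a positive visual image hit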;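 further: compound added about 3h40 before a 20 min TNFalpha stimulation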;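 on inhibition: signal is the nuclear over cytoplasmic p65 intensity ratio per well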). The conditions noted are these: HUVEC TNFa-induced p65 nuclear translocation; cell count: measured here: nuclei count (cytotoxicity indicator), at 2.08 µM; inhibition: at 2 µM, stronger effect = higher value, 0% TNFa-plus-vehicle, 100% no-TNFa wells.
A short description of experiment [2]: reduction of polyQ htt aggregates in cells – imaging, exon1htt(103Q)mCFP cells, high-content imaging, primary screen (AID 483;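 active means visual image review flags a hit and inhibition of aggregation exceeds 20%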;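 further: compound exposure lasted 3 days before fixation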;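 on nuclei count: percent of the per-plate median nuclei count of sample wells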). As to conditions: exon1htt(103Q)mCFP cell line, aggregate imaging, at 2 µM; inhibition of aggregation: stronger effect = higher value; nuclei count: measured here: cell count, toxicity.
A short description of experiment [3]: endothelial E-selectin expression blockers – imaging, HUVEC, immunofluorescence, MLSMR starter and 10KST1 sets, primary screen (AID 487;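 active means visually confirmed hit in the image check and inhibition above 20%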;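 on inhibition: signal is fraction of cell area covered by stained E-selectin grains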;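 on nuclei count: 100% = median nuclei count of all wells on the same plate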). The conditions noted are these: HUVEC TNFalpha-induced E-selectin immunofluorescence imaging, at 2 µM; inhibition: stronger effect = higher value; nuclei count: measured here: cell number, toxicity.
Experiment [4] deals with Voltage-gated potassium channel subunit beta-2 (Rattus norvegicus) (UniProt P62483). The experiment in a line: inhibitors of rat Kvbeta2 reductase activity – biochemical, NADPH fluorescence, primary screen (AID 622;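 active means fluorescence slope higher than the sample average by over 3 SD, cut at about -0.22 in these data, passing the limit was not always enough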;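 further: slope of raw intensity against log time taken from 70 to 1610 s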). As to conditions: recombinant KvBeta, 4-cyanobenzaldehyde reduction, at 10 µM, stronger effect = higher value.
Chain of Voltage-gated potassium channel subunit beta-2 (Rattus norvegicus) (P62483 whole entry, looked up): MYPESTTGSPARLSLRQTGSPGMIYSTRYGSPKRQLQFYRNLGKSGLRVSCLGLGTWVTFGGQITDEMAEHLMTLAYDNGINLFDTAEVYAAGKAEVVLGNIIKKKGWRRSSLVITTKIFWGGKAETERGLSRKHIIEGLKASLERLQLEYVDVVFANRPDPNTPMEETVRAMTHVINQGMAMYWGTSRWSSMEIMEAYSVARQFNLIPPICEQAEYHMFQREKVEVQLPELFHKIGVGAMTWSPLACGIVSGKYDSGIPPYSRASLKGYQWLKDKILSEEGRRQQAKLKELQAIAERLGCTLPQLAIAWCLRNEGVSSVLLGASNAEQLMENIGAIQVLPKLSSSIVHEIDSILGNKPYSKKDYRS
Experiment [5] has the same target. The experiment in a line: enhancers of rat Kvbeta2 NADPH turnover – biochemical, NADPH fluorescence, primary screen (AID 623;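 active means NADPH fluorescence slope more negative than the mean of all samples by about 3 SD, 99.7% confidence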;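 further: fluorescence intensity change per second fitted from 20 to 320 s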). The conditions noted are these: Recombinant KvBeta, NADPH fluorescence decrease slope, 10 min; at 10 µM; stronger effect = lower value.
Experiment [6] concerns the target Muscarinic acetylcholine receptor M4 (Homo sapiens) (UniProt P08173). The experiment in a line: M4-linked GIRK flux change, two-sided – cell-based, HEK293 M4/GIRK, thallium flux, BTC-AM, M4 allosteric agonist project, primary screen (AID 625;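 active means fluorescence slope after compound addition differing from the mean of all tested samples at 99.7% confidence, mostly higher but some lower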;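 further: thallium influx through GIRK channels coupled to M4 in HEK293 cells with BTC-AM dye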). The conditions noted are these: at 10 µM, actives lie on both sides. The essentials:
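Material: M4/GIRK1/GIRK2 stable HEK293 cell line. Medium: pH 7.3 thallium assay buffer. Dosing: single compound concentration, 10 µM final. Schedule: 1 h dye loading, 2 min kinetic read. Measured by: kinetic fluorescence with BTC-AM dye. Read-out: post-addition slope, 15–24 s, of baseline-normalized fluorescence. Benchmarks: carbachol and DMSO controls.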

Experiment [7] can be described thus: blockers of RIG-like receptor reporter activation – cell-based, Sendai virus stimulus, luciferase, 10K MLSCN set, TLR/RLR signaling modifier project, primary screen (AID 602276).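 Further: firefly luciferase from ISG56 promoter only with Renilla not read in this screen; 0% = Sendai virus plus DMSO and 100% = medium plus DMSO without virus.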 The conditions noted are these: HEK293 RL24 IRF3 luciferase reporter, at 10 µM, stronger effect = higher value. (In a reporter assay the amount or activity of a reporter protein is the signal.)
The nature of experiment [8]: TLR3 IRF3 reporter activation blockers – cell-based, poly I:C stimulus, luciferase, 10K MLSCN set, primary screen (AID 602277;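 active means inhibition of the reporter signal at or above 50%; inactive means inhibition below 50%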). As to conditions: HEK293-TLR3 RL24 IRF3 luciferase reporter, at 10 µM, stronger effect = higher value.

Chain of Muscarinic acetylcholine receptor M4 (Homo sapiens) (P08173 whole entry, looked up): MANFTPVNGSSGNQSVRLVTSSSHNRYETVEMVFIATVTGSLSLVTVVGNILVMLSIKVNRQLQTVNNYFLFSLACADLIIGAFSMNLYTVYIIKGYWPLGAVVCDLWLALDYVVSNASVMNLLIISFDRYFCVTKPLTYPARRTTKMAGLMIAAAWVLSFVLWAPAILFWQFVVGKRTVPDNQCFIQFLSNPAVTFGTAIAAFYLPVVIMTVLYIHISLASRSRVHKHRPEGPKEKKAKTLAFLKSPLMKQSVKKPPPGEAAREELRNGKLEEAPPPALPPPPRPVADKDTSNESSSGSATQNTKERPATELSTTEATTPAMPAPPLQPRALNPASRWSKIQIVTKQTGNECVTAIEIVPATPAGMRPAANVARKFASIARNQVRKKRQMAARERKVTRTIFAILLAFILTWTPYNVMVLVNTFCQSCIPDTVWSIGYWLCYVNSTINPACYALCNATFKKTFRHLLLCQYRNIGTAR

For `O=C(CCn1c(=O)oc2ccccc21)NCCN1CCc2ccccc2C1`, in experiment [1], the cell count was determined as 375. Also, the inhibition (usually the change of the read-out against control, counted positive when it falls) in experiment [1] was 7.2% (inactive); in experiment [3] it was -315% (inactive); in experiment [7] it was 15.7% (inactive); in experiment [8] it was 29.6% (inactive). Also, the inhibition of aggregation in experiment [2] was 5.1% (inactive). The nuclei count in experiment [2] amounted to 93.1%; in experiment [3] it was 108%. Moreover, the fluorescence slope in experiment [4] was -0.451 (inactive); in experiment [6], 0.00577 (inactive). Further, in experiment [5], the NADPH fluorescence slope was -2.5e-05 (inactive).

In the case of `COc1ccccc1NC(=O)N1c2ccc(F)cc2CCC1C` (centres undefined), the cell count in experiment [1] came to 407. Besides, the inhibition was -2.5% (inactive) in experiment [1], -58.6% (inactive) in experiment [3], 16.7% (inactive) in experiment [7] and 24.1% (inactive) in experiment [8]. The inhibition of aggregation in experiment [2] was 2.1% (inactive). For the same molecule, the nuclei count in experiment [2] came out at 108%; in experiment [3], 111%. The fluorescence slope is -0.567 (inactive) in experiment [4] and 0.00635 (inactive) in experiment [6]. For the same molecule, the NADPH fluorescence slope in experiment [5] is -5e-06 (inactive).

Consider `CC1CCN(C(=O)CSc2nnc(-c3cccnc3)n2C2CCCCC2)CC1`, for which the cell count in experiment [1] is 463. Further, the inhibition is -5.1% (inactive) in experiment [1], -34.6% (inactive) in experiment [3], 18.4% (inactive) in experiment [7] and 16.9% (inactive) in experiment [8]. The inhibition of aggregation in experiment [2] was 6.5% (inactive). The results for the nuclei count in experiment [2] and in experiment [3] were 121% and 134%, respectively. In addition, the fluorescence slope was -0.471 (inactive) in experiment [4] and 0.00469 (inactive) in experiment [6]. In addition, the NADPH fluorescence slope in experiment [5] is -2.5e-05 (inactive).

As to `Cn1cnnc1SCC(=O)NCc1cccc(C(F)(F)F)c1`, the cell count in experiment [1] was 352. Besides, the inhibition in experiment [1] is 1.1% (inactive); in experiment [3] it was -95.6% (inactive); in experiment [7], 4.51% (inactive); in experiment [8], 3.97% (inactive). The inhibition of aggregation in experiment [2] is 0.1% (inactive). Moreover, the results for the nuclei count in experiment [2] and in experiment [3] were 116% and 118%, respectively. Moreover, the fluorescence slope was -0.532 (inactive) in experiment [4] and 0.00701 (inactive) in experiment [6]. Besides, in experiment [5], the NADPH fluorescence slope is 3.5e-05 (inactive).

Take `COc1cc(C2Nc3cccc4cccc(c34)N2)cc(OC)c1O`: in experiment [1], the cell count amounted to 372. The inhibition in experiment [1] is -0.6% (inactive); in experiment [3] it was -27.6% (inactive); in experiment [7], 3.04% (inactive); in experiment [8], 5% (inactive). Besides, in experiment [2], the inhibition of aggregation was 29.3% (inactive). The nuclei count in experiment [2] came to 91.5%; in experiment [3], 108%. Besides, the fluorescence slope in experiment [4] is -0.464 (inactive); in experiment [6], 0.00443 (inactive). Further, the NADPH fluorescence slope in experiment [5] was 1.6e-05 (inactive).

As for `Cc1ccc(C)c(SCC(=O)Nc2nnc(-c3ccccc3)o2)c1`, the cell count in experiment [1] was 395. Moreover, the inhibition in experiment [1] was -16.8% (inactive); in experiment [3], -16.3% (inactive); in experiment [7], 13.5% (inactive); in experiment [8], 19.4% (inactive). In addition, in experiment [2], the inhibition of aggregation is -12.6% (inactive). Also, the nuclei count came out at 99.9% in experiment [2] and 124% in experiment [3]. Moreover, the fluorescence slope is -0.586 (inactive) in experiment [4] and 0.00772 (inactive) in experiment [6]. For the same molecule, the NADPH fluorescence slope in experiment [5] is -3.2e-05 (inactive).

With `CCCn1c(=N)n(CC(=O)c2cccs2)c2ccccc21`, the cell count in experiment [1] is 427. In addition, the inhibition is 3.8% (inactive) in experiment [1], -47% (inactive) in experiment [3], 2.39% (inactive) in experiment [7] and 3.66% (inactive) in experiment [8]. The inhibition of aggregation in experiment [2] is -0.8% (inactive). In addition, the nuclei count in experiment [2] was determined as 87.6%; in experiment [3], 114%. Moreover, the fluorescence slope is -0.552 (inactive) in experiment [4] and 0.00423 (inactive) in experiment [6]. Also, the NADPH fluorescence slope in experiment [5] is -2.9e-05 (inactive).

As to `COCC(=O)Nc1sc2c(c1C(=O)OC)CCC(C)C2` (centres undefined), the cell count in experiment [1] worked out at 421. Besides, the inhibition in experiment [1] was 5.5% (inactive); in experiment [3], -127% (inactive); in experiment [7], 16.5% (inactive); in experiment [8] it was -17% (inactive). Moreover, the inhibition of aggregation in experiment [2] is -7.6% (inactive). For the same molecule, the results for the nuclei count in experiment [2] and in experiment [3] were 94.2% and 126%, respectively. In addition, the fluorescence slope in experiment [4] was -0.471 (inactive); in experiment [6] it was 0.00475 (inactive). Besides, the NADPH fluorescence slope in experiment [5] is -3.9e-05 (inactive).

Consider `CCn1c(=N)n(CC(O)COc2cccc(C)c2)c2ccccc21` (centres undefined), for which the cell count in experiment [1] is 289. Moreover, the inhibition was -4.7% (inactive) in experiment [1], -9.5% (inactive) in experiment [3], -0.649% (inactive) in experiment [7] and -11.2% (inactive) in experiment [8]. Besides, the inhibition of aggregation in experiment [2] is -15.2% (inactive). Moreover, the nuclei count was determined as 94.9% in experiment [2] and 112% in experiment [3]. For the same molecule, the fluorescence slope was -0.517 (inactive) in experiment [4] and 0.00395 (inactive) in experiment [6]. In experiment [5], the NADPH fluorescence slope is 4.3e-05 (inactive).

Regarding `Cc1ccc(S(=O)(=O)N2CCOCC2)cc1C(=O)Nc1ccc(-c2cn3ccsc3n2)cc1`, the cell count in experiment [1] is 614. Moreover, the inhibition in experiment [1] is -6.3% (inactive); in experiment [3] it was -29.6% (inactive); in experiment [7], -3.48% (inactive); in experiment [8] it was -16.4% (inactive). For the same molecule, the inhibition of aggregation in experiment [2] is -3% (inactive). Also, the nuclei count in experiment [2] worked out at 113%; in experiment [3] it was 122%. Moreover, the fluorescence slope in experiment [4] is -0.462 (inactive); in experiment [6], 0.00613 (inactive). Moreover, the NADPH fluorescence slope in experiment [5] was -8.9e-06 (inactive).

With `COc1cc(OC)cc(-c2nnc(Nc3nc4c(F)cccc4s3)o2)c1`, the cell count in experiment [1] is 345. Also, the inhibition in experiment [1] is -3.8% (inactive); in experiment [3], 28.3% (inactive); in experiment [7] it was 17.6% (inactive); in experiment [8] it was 12.9% (inactive). In addition, in experiment [2], the inhibition of aggregation is 12% (inactive). In addition, the nuclei count in experiment [2] amounted to 84.3%; in experiment [3], 92.1%. Also, the fluorescence slope in experiment [4] is -0.336 (inactive); in experiment [6] it was 0.0196 (active). Moreover, the NADPH fluorescence slope in experiment [5] was 7e-05 (inactive).

Consider `CCOc1ncccc1C(=O)OCC(=O)Nc1ncc(C(F)(F)F)cc1Cl`, for which the cell count in experiment [1] amounted to 474. The inhibition is -12.1% (inactive) in experiment [1], -29% (inactive) in experiment [3], 22.1% (inactive) in experiment [7] and 18% (inactive) in experiment [8]. Also, the inhibition of aggregation in experiment [2] is -26.1% (inactive). Moreover, the nuclei count is 80.7% in experiment [2] and 108% in experiment [3]. Further, the figures for the fluorescence slope in experiment [4] and in experiment [6] were -0.588 (inactive) and 0.00542 (inactive), respectively. The NADPH fluorescence slope in experiment [5] is 2.6e-05 (inactive).

As for `O=C(Nc1ccccc1)c1ccc(NCC2CCCO2)c(S(=O)(=O)N2CCOCC2)c1` (centres undefined), in experiment [1], the cell count amounted to 637. Moreover, the inhibition in experiment [1] is -1.5% (inactive); in experiment [3], -99.7% (inactive); in experiment [7], 5.98% (inactive); in experiment [8] it was 15.7% (inactive). In experiment [2], the inhibition of aggregation is 0.8% (inactive). Moreover, the figures for the nuclei count in experiment [2] and in experiment [3] were 108% and 98.8%, respectively. Besides, the fluorescence slope in experiment [4] was -0.453 (inactive); in experiment [6], 0.00503 (inactive). For the same molecule, the NADPH fluorescence slope in experiment [5] is 1.2e-05 (inactive).

On to `COc1ccc(CCn2c(N)c(C#N)c3nc4ccccc4nc32)cc1OC`, for which the cell count in experiment [1] came to 397. For the same molecule, the inhibition was -2.3% (inactive) in experiment [1], 21.9% (inactive) in experiment [3], 17.3% (inactive) in experiment [7] and 13.6% (inactive) in experiment [8]. Besides, in experiment [2], the inhibition of aggregation is -8% (inactive). Also, the nuclei count in experiment [2] came to 105%; in experiment [3] it was 150%. Further, the fluorescence slope is -0.52 (inactive) in experiment [4] and 0.00433 (inactive) in experiment [6]. The NADPH fluorescence slope in experiment [5] is -5.8e-05 (inactive).
